NOD2-RIPK2 inh: inhibitors of human NOD2-RIPK2 interaction. O43353. CHO BLA complementation NOD2-RIPK2, CCF4 ratio. hit rate 0.38% among 360,000. inhibition, % at 4.98 µM; in the data active = inhibition above about 21%;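 also: 0% = vehicle only and 100% = reference blocker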
MC4R ag barr: activates human MC4R beta-arrestin recruitment. hit rate 0.98% among 360,000. P32245. U2OS MC4R beta-arrestin complementation, luminescence; percent of melanotan II response, DMSO zero. activation, % at 8.9 µM;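 active = activation above a per-plate cutoff, the mean activation of sample wells on that plate plus 3 SD, cut at about 8% in these data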
Target sequence (P32245 whole entry, looked up): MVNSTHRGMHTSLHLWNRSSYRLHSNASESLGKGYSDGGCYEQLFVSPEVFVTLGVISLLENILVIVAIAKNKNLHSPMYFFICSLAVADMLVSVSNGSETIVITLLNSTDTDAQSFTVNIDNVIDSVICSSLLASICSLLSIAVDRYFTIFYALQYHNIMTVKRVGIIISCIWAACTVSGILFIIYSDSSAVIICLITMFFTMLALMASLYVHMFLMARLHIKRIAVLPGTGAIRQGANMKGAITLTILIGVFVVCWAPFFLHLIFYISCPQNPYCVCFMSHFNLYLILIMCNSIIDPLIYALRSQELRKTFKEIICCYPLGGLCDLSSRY
TLR9-MyD88 inh: inhibitors of human TLR9-MyD88 binding; inhibition, % at 4.98 µM; hit rate 0.21% among 340,000; CHO BLA complementation TLR9-MyD88, CCF4 FRET ratio;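 active = inhibition above the mean over all tested compounds plus 3 SD, cut at about 21% in these data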;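 also: 0% = DMSO only wells and 100% = clavulanate BLA inhibitor control wells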
MC4R antagonist: human MC4R antagonism in cAMP assay; AID 540295; MC4R-expressing cells, MTII-stimulated cAMP, LANCE TR-FRET; inhibition, % at 6.5 µM; P32245; hit rate 0.48% among 360,000;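 active = inhibition above its plate's cutoff, the mean of tested wells on that plate plus 3 SD, cut at about 29% in these data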;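 also: 0% = Melanotan II alone and 100% = Melanotan II plus saturating MCL0020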
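System: U2OS cells stably expressing human melanocortin 4 receptor (MC4R). Reagent: Melanotan II challenge after compound preincubation. Doses: 6.5 µM. Times: 30-min compound, 1-h challenge, 1-h detection, room temperature. Measured by: TR-FRET with Eu-cAMP and labeled anti-cAMP, 671 nm. Replicates: singlicate.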
TLR4-MyD88 BLA: blocks binding of human TLR4 to MyD88; O00206+Q99836; HeLa CL3-4 TLR4/MyD88 BLA complementation, FRET ratio; inhibition, % at 8.4 µM; hit rate 0.18% among 200,000; AID 861; in the data active = inhibition above about 25%;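 also: 0% = vehicle and 100% = reference inhibitor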
NTR1 agonist: agonists of human neurotensin receptor NTR1; NTR1-U2OS beta-arrestin-GFP spot imaging, agonist mode; P30989; activation, % at 20 µM; hit rate 0.17% among 330,000;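 active = activation at or above 40% of the spot to cytoplasm intensity ratio, with at least 20 cells analyzed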;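 also: 0% = DMSO without peptide and 100% = 100 nM NTR1 peptide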
Target sequence (P30989 whole entry, looked up): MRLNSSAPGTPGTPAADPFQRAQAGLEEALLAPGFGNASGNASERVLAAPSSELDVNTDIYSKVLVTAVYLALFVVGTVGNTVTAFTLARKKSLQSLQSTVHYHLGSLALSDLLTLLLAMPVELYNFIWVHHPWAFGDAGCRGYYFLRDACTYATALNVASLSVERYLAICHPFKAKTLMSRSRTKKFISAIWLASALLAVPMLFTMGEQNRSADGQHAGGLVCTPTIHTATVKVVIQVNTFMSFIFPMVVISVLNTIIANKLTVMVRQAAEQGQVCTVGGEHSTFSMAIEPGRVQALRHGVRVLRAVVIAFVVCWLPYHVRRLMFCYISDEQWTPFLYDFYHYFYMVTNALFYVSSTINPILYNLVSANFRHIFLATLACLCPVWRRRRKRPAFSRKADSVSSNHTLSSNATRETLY
U2OS cAMP counter: U2OS forskolin cAMP inhibition counter-screen. shares compounds with MC4R antagonist. parental U2OS, LANCE TR-FRET. inhibition, % at 6.5 µM. hit rate 26% among 1,600. AID 602193;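 active = mean inhibition over triplicates above the low-control well mean plus 3 SD, set per campaign, cut at about 13% in these data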;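 also: signal is single emission at 671 nm which falls as cellular cAMP rises; 0% = forskolin-stimulated wells and 100% = buffer without forskolin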
MC4R cAMP antag: human MC4R cAMP antagonism confirmation; hit rate 27% among 1,600; shares compounds with MC4R antagonist; MC4R-expressing cells, MTII-stimulated cAMP, TR-FRET; inhibition, % at 6.5 µM; AID 602195; in the data active = inhibition above about 29%;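 also: 0% = agonist stimulated wells alone and 100% = agonist stimulated wells plus saturating reference antagonist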
Active calls of the source: *; x = not tested or not shown. Hits are enriched below; roughly 1.9% of the tested compounds scored in any of these assays.

SMILES | NOD2-RIPK2 inh | MC4R ag barr | TLR9-MyD88 inh | MC4R antagonist | TLR4-MyD88 BLA | NTR1 agonist | U2OS cAMP counter | MC4R cAMP antag
Cc1ccc(C)c(NC(=O)CSc2ncnc3nc[nH]c23)c1 | -1.9 | -1.1 | -4.5 | 8.1 | -3.2 | -0.1 | x | x
CC(OC(=O)c1cccc(N2C(=O)c3ccccc3C2=O)c1)C(=O)Nc1ccc(N(C)C)cc1 (stereo not drawn) | -11.3 | -0.4 | 6.0 | 32.7* | -8.3 | -0.3 | -7.1 | -14.5
Cc1cc(C(=O)Nc2ccc(CC(=O)O)cc2)c(C)o1 | -14.3 | 0.0 | -3.0 | -2.2 | x | -1.4 | x | x
CC(C)[C@H](CN1CCC[C@H]1CN1C(N)=NC[C@H]1C(C)C)N1C[C@@H](Cc2ccccc2)N(CCCC2CCCC2)C1=N | 4.0 | -0.1 | -2.5 | 29.7* | x | -0.5 | -3.5 | 27.1
COc1ccc(C(O)c2nc(-c3ccc(Cl)cc3)cs2)cc1 (stereo not drawn) | -0.6 | 0.1 | x | 9.2 | x | x | x | x
O=C(/C(=C/O)N=Nc1ccccc1)c1ccc(Cl)cc1 | -4.8 | 2.0 | 4.3 | 33.6* | -11.1 | 8.5 | 5.7 | 9.2
O=C(N[C@H]1C/C=C\C[C@H](CC(=O)N(CCO)Cc2ccccc2)C(=O)NC[C@H](c2ccccc2)OC1=O)OCC1c2ccccc2-c2ccccc21 | -0.3 | -0.5 | -6.5 | 31.9* | x | -0.9 | 4.4 | -5.7
O=C(CN(c1cccc(C(F)(F)F)c1)S(=O)(=O)c1ccc(Cl)c([N+](=O)[O-])c1)NCc1ccccc1Cl | 17.8 | 2.5 | 4.1 | 23.9 | -1.7 | 8.6 | x | x
CC(Sc1nnc(Cc2cccs2)n1C1CC1)C(=O)NC1CCS(=O)(=O)C1 (stereo not drawn) | -1.0 | -0.5 | -3.9 | 0.5 | x | 0.1 | x | x
COc1cccc(CNC(=O)COC(=O)CCS(=O)(=O)c2ccc(C)cc2)c1 | -4.2 | -1.9 | -11.6 | 30.1* | x | -1.1 | 0.1 | 10.1
Cc1ccc(C)n1-c1ccc(-c2nnc3n2CCCCC3)s1 | -16.1 | 0.0 | -2.9 | 38.9* | -7.3 | -0.2 | 17.2* | 33.3*
CC1(c2nc3ccccc3[nH]2)c2ccccc2C(=O)N1C1CC1 (stereo not drawn) | 10.5 | x | x | x | x | x | x | x
Cc1cccc(-n2c(-c3ccoc3C)n[nH]c2=S)c1 | -17.9 | 1.3 | 3.2 | 30.0* | -8.3 | -1.8 | 3.8 | 0.4
O=C1NC[C@H](c2ccccc2)OC(=O)[C@H](Cc2ccc(F)cc2)C/C=C\C[C@H]1CC(=O)N(CCO)Cc1ccccc1 | -4.0 | 1.3 | -2.8 | 39.3* | x | 7.8 | -1.8 | -6.0
Cc1cnc(C(=O)NCC(=O)Nc2ccccc2Br)cn1 | 2.7 | -3.6 | -21.9 | -0.2 | x | -1.8 | x | x
N#C/C(=C/c1ccc(Br)o1)C(N)=O | 1.1 | 2.3 | 0.7 | 0.4 | 3.1 | 3.9 | x | x
O=C(OCc1ccccc1)N1CCC2CC1c1c(Cl)cccc12 (stereo not drawn) | -6.8 | 2.6 | -1.0 | 29.5* | x | x | -1.6 | -9.9
O=C(Nc1cccc(S(=O)(=O)C(F)(F)F)c1)[C@H]1C[C@H](O)[C@@H](CO)O1 | -8.3 | -2.2 | x | 16.3 | x | x | x | x
Cc1onc(-c2ccccc2Cl)c1C(=O)NNC(=O)c1nn(C)cc1Cl | -1.3 | -0.4 | -6.8 | 36.3* | 6.2 | -0.2 | -3.4 | -12.8
COc1ccc(-n2nnnc2SCC(=O)c2cccc(OC)c2)cc1 | -2.1 | 1.3 | 0.7 | 19.6 | 0.5 | 3.1 | x | x
Cc1ccccc1CN1C(=O)c2ccccc2Sc2ccc(C(=O)NCCN3CCOCC3)cc21 | 6.4 | 1.5 | -4.8 | 24.0 | x | 0.6 | x | x
CCCCNCc1cc2ccccc2o1 | -7.8 | 0.7 | 4.2 | 6.8 | x | -1.1 | x | x
O=C(O)c1cnnc2ccccc12 | 7.0 | -1.0 | 2.4 | 1.6 | x | x | x | x
COc1cc(CN2CCC(Cc3ccccc3)CC2)cc([N+](=O)[O-])c1O | 5.8 | -0.3 | -4.4 | -1.3 | x | -0.8 | x | x
N#C/C(=C/c1ccc(N2CCCCC2)o1)C(=O)Nc1ccc2ccccc2c1 | 15.4 | -3.4 | 18.9 | 29.3* | 16.4 | x | -2.7 | 13.0
SMILES | NOD2-RIPK2 inh | MC4R ag barr | TLR9-MyD88 inh | MC4R antagonist | TLR4-MyD88 BLA | NTR1 agonist | U2OS cAMP counter | MC4R cAMP antag
CCCCCCCCCCCCCCCCn1cc[n+](CC(C)=O)c1 | 0.8 | 15.8* | 9.1 | 28.7* | 10.0 | x | 3.2 | 32.5*
COc1ccc(-c2csc(NC(=O)c3cccc(N4C(=O)CCC4=O)c3)n2)cc1C | 6.5 | -0.4 | -2.2 | 58.3* | x | 10.8 | 17.9* | 33.5*
O=C(O)CCn1c(-c2ccccn2)nc2ccccc21 | -7.0 | 1.0 | -10.2 | 29.4* | x | 2.5 | -1.0 | 1.2
Clc1cccc(Oc2ncccn2)c1 | 0.1 | 1.4 | 3.2 | 31.4* | 2.9 | 2.3 | 2.3 | 0.1
CCCCNc1c(CC(C)C)nc2nc(C)cc(C)n12 | 8.5 | x | x | x | x | x | x | x
CSCCC(NC(=O)C1CCC(C)CC1)C(=O)Nc1ccc(NC(C)=O)cc1 (stereo not drawn) | -5.5 | 0.3 | -4.9 | 15.3 | x | 0.5 | x | x
CCSc1nnc(NC(=O)c2csc(C)c2)s1 | 10.6 | 0.5 | 12.2 | 3.6 | -15.8 | 3.9 | x | x
C=CCC1S/C(=N/N=C/c2cccs2)NC1=O (stereo not drawn) | -6.8 | -1.7 | 1.6 | -4.7 | -11.1 | -1.4 | x | x
CCN(C(=O)COC(=O)CSc1ccc(C(N)=O)cc1[N+](=O)[O-])C1CCCCC1 | 5.1 | -0.8 | -5.4 | 33.2* | x | 0.4 | 7.0 | 30.0*
CC(C)C[C@H]1CN(CCCC[C@@H]2CNC(=O)C(=O)N2Cc2ccccc2)C(=O)C(=O)N1CCC1CCCCC1 | 3.2 | x | x | x | x | x | x | x
N#Cc1c(N)nc(SCC(=O)C23CC4CC(CC(C4)C2)C3)c(C#N)c1-c1ccc(Cl)cc1 | -9.3 | 4.4 | -1.4 | 15.7 | 5.5 | 1.3 | x | x
CC1=[N+]([O-])C(C)(C)N(O)C1(C)C | 2.1 | -0.6 | 7.1 | -2.5 | x | 1.1 | x | x
Cc1ccc(-n2cccc2/C=C2\C(=N)N3N=C(C(C)C)SC3=NC2=O)cc1 | -11.2 | -1.6 | 8.4 | 72.8* | -37.6 | 3.1 | -2.6 | 19.5
O=C(O)COc1ccc2nsnc2c1Cl | -1.5 | -2.1 | -11.6 | 69.9* | -7.8 | -0.6 | 45.6* | 81.5*
O=C(OC1CCOC1=O)c1cc(-c2cccs2)nc2ccccc12 (stereo not drawn) | -6.5 | 0.6 | -10.5 | 35.2* | 2.2 | 4.7 | 25.7* | 37.6*
COc1ccccc1C(=O)Nc1ccc(NC(=O)C2CCCCC2)nc1 | -6.4 | 0.5 | -1.2 | 31.3* | x | -0.5 | 3.3 | 12.7

High-throughput results (PubChem)
